Where two headings read alike, the source gives them in different places. Where a SMILES comes first, the peptide text is derived from it. [ ]: non-standard residue; d: D form. The star is where a group is joined. FITC = O=C1OC2(c3ccc(O)cc3Oc3cc(O)ccc32)c2ccc(NC(=S)*)cc21; pY = N[C@@H](Cc1ccc(OP(=O)(O)O)cc1)C(=O)O; Ahx = NCCCCCC(=O)O Where only a bound is given, the exact number is not on record here.

Results on 13 molecules are retold here after publication PMC2669314 (Journal of medicinal chemistry, 2009).

The target in assay [1] is T1, Shc SH2 domain (Homo sapiens, UniProt P29353).
T1 sequence (P29353 488-579 limits assumed): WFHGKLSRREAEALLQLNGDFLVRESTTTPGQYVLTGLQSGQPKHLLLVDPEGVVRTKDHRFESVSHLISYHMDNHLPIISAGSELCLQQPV
The assay can be described thus: Fluorescence anisotropy competition assay using peptide 8 as reference peptide. The class given is binding. For orientation: Fluorescence polarisation rises when a labelled molecule tumbles more slowly, as on binding a larger partner.

The target of assay [2] is T1, Shc SH2 domain. The assay can be described thus: Steady state. The class given is binding. Particulars: for Kd ± s.d.: Table 1, FITC-labelled peptides, n.b. = no binding. The method in brief: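 Direct titration: 5 nM N-terminal fluorescein-labelled peptide in 1× BS with 10% (v/v) DMSO, with Shc protein serially diluted in from a 100 μM starting concentration. Excitation at 485 nm and parallel/perpendicular emission at 535 nm. Kd comes from fitting anisotropy against protein concentration to a single-site quadratic binding model, corrected for the bound/free fluorescence intensity ratio.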

For assay [3], the target named is T2, Shc SH2 domain protein (UniProt P29353).
T2 sequence: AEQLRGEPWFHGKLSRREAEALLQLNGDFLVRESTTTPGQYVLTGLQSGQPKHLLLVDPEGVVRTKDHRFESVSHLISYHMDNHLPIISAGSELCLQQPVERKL
Description: fluorescence polarisation.

For assay [4], the target named is FITC-NH-(CH2)2-CO-L-pY-Q-G-L-S-amide. Description: fluorescence polarisation.
In assay [5] the target is FITC-NH-(CH2)2-CO-pY-Q-G-L-S-amide. The assay can be described thus: fluorescence polarisation.
Assay [6] has as its target FITC-NH-(CH2)3-CO-L-pY-Q-G-L-S-amide. The assay can be described thus: fluorescence polarisation.
For assay [7], the target named is FITC-NH-(CH2)3-CO-pY-Q-G-L-S-amide. The assay can be described thus: fluorescence polarisation.
For assay [8], the target named is FITC-NH-(CH2)4-CO-L-pY-Q-G-L-S-amide. Description: fluorescence polarisation.
The target of assay [9] is FITC-NH-(CH2)4-CO-pY-Q-G-L-S-amide. Description: fluorescence polarisation.
In assay [10] the target is FITC-NH-(CH2)5-CO-pY-Q-G-L-S-amide. Description: fluorescence polarisation.
The next assay addresses FITC-pY-Q-G-L-S-amide. Description: fluorescence polarisation.
The target of assay [11] is T2, Shc SH2 domain protein. The assay can be described thus: fluorescence polarisation. This is another data set of the same source.

Usually IC50 stands for the concentration needed to halve the response being measured. A high value points to lower potency. At Shc SH2 domain [1], `CC(=O)N[C@@H](Cc1ccc(OP(=O)(O)O)cc1)C(=O)N[C@@H](CCC(N)=O)C(=O)NCC(=O)N[C@@H](CC(C)C)C(=O)N[C@@H](CO)C(N)=O` [Ac-pY-Q-G-L-S-amide] (HELM PEPTIDE1{[ac].[O=C([C@H](Cc1ccc(OP(=O)(O)O)cc1)N[*:1])[*:2]].Q.G.L.S.[am]}$$$$V2.0) had a concentration for half-maximal inhibition (IC50) of 112.5 ± 0.7 µM. Also, on Shc SH2 domain [1] (relative to 45 (IC50 = 248 μM)), the “Shc SH2 domain binding affinity relative to parent Gly-containing peptide 45” value is listed as “approximate doubling of binding affinity”. `CC(=O)N[C@@H](Cc1ccc(OP(=O)(O)O)cc1)C(=O)N[C@@H](CCC(N)=O)C(=O)NCC(N)=O` [Ac-pY-Q-G-amide] (HELM PEPTIDE1{[ac].[O=C([C@H](Cc1ccc(OP(=O)(O)O)cc1)N[*:1])[*:2]].Q.G.[am]}$$$$V2.0) returned an IC50 at Shc SH2 domain [1] greater than 500 µM. For orientation: Kd means the free concentration of one partner at which half of the binding sites on the other are occupied at equilibrium, for simple one-to-one binding. Higher therefore signals a looser complex. On to `CC(C)C[C@H](NC(=O)CNC(=O)[C@H](CCC(N)=O)NC(=O)[C@H](Cc1ccc(OP(=O)(O)O)cc1)NC(=O)[C@H](CC(C)C)NC(=S)Nc1ccc2c(c1)C(=O)OC21c2ccc(O)cc2Oc2cc(O)ccc21)C(=O)N[C@@H](CO)C(N)=O` [compound 3, FITC-L-pY-Q-G-L-S-amide] (HELM PEPTIDE1{[O=C1OC2(c3ccc(O)cc3Oc3cc(O)ccc32)c2ccc(NC(=S)[*:2])cc21].L.[O=C([C@H](Cc1ccc(OP(=O)(O)O)cc1)N[*:1])[*:2]].Q.G.L.S.[am]}$$$$V2.0), for which the Kd result at Shc SH2 domain [2] (FITC-containing peptides) is “complete loss of binding affinity”. Further, the “Kd ± s.d.” value at Shc SH2 domain [2] was “n.b. ^b”. As to `CC(C)C[C@H](NC(=O)CNC(=O)[C@H](CCC(N)=O)NC(=O)[C@H](Cc1ccc(OP(=O)(O)O)cc1)NC(=O)[C@H](CC(C)C)NC(=O)CCCCCNC(=S)Nc1ccc2c(c1)C(=O)OC21c2ccc(O)cc2Oc2cc(O)ccc21)C(=O)N[C@@H](CO)C(N)=O` [compound 14, FITC-NH-(CH2)5-CO-L-pY-Q-G-L-S-amide] ({FITC-Ahx}-L[pY]QGLS-NH2), the “Kd ± s.d.” value on Shc SH2 domain [2] was “n.b”. With `CC(=O)NCCCCC(=O)N[C@@H](Cc1ccc(OP(=O)(O)O)cc1)C(=O)N[C@@H](CCC(N)=O)C(=O)NCC(=O)N[C@@H](CC(C)C)C(=O)N[C@@H](CO)C(N)=O` [compound 15, Ac-NH-(CH2)4-CO-pY-Q-G-L-S-amide] (HELM PEPTIDE1{[ac].[O=C(CCCCN[*:1])[*:2]].[O=C([C@H](Cc1ccc(OP(=O)(O)O)cc1)N[*:1])[*:2]].Q.G.L.S.[am]}$$$$V2.0), on Shc SH2 domain [1], the IC50 was 158 ± 10 µM. With “Ac-pY-Q-G-L-S-NHR, R = allyl, no N-allyl substitution (peptide 31)”, the concentration for half-maximal inhibition (IC50) in the assay with Shc SH2 domain protein [3] came to 189 µM.

“Ac-pY-Q-G-L-S-NHR, R = homoallyl, no N-allyl substitution (peptide 35)”: the IC50 in the assay with Shc SH2 domain protein [3] was 165 µM. The IC50 values of the last two molecules are within 1.5-fold of each other. Ac-pY-Q-G-L-S-amide (peptide) had an IC50 with Shc SH2 domain protein [3] of 112 µM.

“FITC-NH-(CH2) -CO-L-pY-Q-G-L-S-amide (LYQGLS; not fully specified; FITC-NH-(CH2)-CO- on the N-terminus; phosphotyrosine at 2; C-terminal amide) [compound 10]”: the “Kd ± s.d.” value with Shc SH2 domain [2] was “n.b”. For “FITC-NH-(CH2)-CO-pY-Q-G-L-S-amide (YQGLS; not fully specified; FITC-NH-(CH2)-CO- on the N-terminus; phosphotyrosine at 1; C-terminal amide) [compound 5]”, in the assay with Shc SH2 domain [2], the “Kd ± s.d.” value was “n.b”. As for “Shc SH2 domain protein (from UniProt P29353 480-583) (domain or fragment)”, the Kd in assay [4] came out at 7.6 µM; in assay [5] it was 1.09 µM; in assay [6] it was 8.6 µM; in [7], 7.2 µM; in assay [8], 8.9 µM; in assay [9], 0.35 µM. Further, the Kd in assay [10] came out at 4.7 µM; with FITC-pY-Q-G-L-S-amide it was 12.4 µM.

Molecule Ac-[pY]QGL-{NH‑allyl} [Ac-pY-Q-G-L-NHR, R = allyl, no N-allyl substitution (peptide 38)] showed a concentration for half-maximal inhibition (IC50) with Shc SH2 domain protein [11] of 91 µM.

B1: Ac-pY-Q-G-L-amide (peptide)
peptide: YQGL
HELM: PEPTIDE1{[ac].[O=C([C@H](Cc1ccc(OP(=O)(O)O)cc1)N[*:1])[*:2]].Q.G.L.[am]}$$$$V2.0
SMILES: CC(=O)N[C@@H](Cc1ccc(OP(=O)(O)O)cc1)C(=O)N[C@@H](CCC(N)=O)C(=O)NCC(=O)N[C@@H](CC(C)C)C(N)=O
B1: in the assay with Shc SH2 domain protein [11], the concentration for half-maximal inhibition (IC50) turned out to be 248 µM. Against the preceding molecule, the IC50 is about 2.7-fold higher.
